Experimental data gathered from unrelated publications.
Each line is one published result; the experiments were not run side by side.
CDK9: Cyclin-dependent kinase 9 (CDK9, Homo sapiens, UniProt P50750)
CDK9 with cyclin T1: Cyclin-dependent kinase 9, with cyclin T1 (CDK9, Homo sapiens, UniProt P50750)

Structure (SMILES)	target	read-out	mode	technique	tested at	quantity	value
O=c1[nH]c2ccccc2n1C1CCN(Cc2ccc(-c3[nH]c4cc5ncnc5cc4nc3-c3ccccc3)cc2)CC1	Cyclin-dependent kinase 9, with cyclin K (CDK9, Homo sapiens, UniProt P50750)	cell-free assay	–	–	0.5 µM	remaining signal	108%
Nc1ncc(-c2nc(N3CCOCC3)nc(N3CCOCC3)n2)c(C(F)F)n1	CDK9	binding	–	competition with immobilised ligand	10 µM	remaining binding	99%
C#Cc1n[nH]c2c(-c3cn(C(C)c4ccccn4)c(=O)[nH]c3=O)cc(F)cc12 (centres unmarked)	CDK9 with cyclin T1	enzyme activity	inhibitor	–	1 µM	inhibition	20.9%
Cn1cncc1[C@](O)(COc1ccc(C#N)cc1-c1ccc(OC(F)(F)F)cc1)c1ccc(C#N)cc1	CDK9	cell-free assay	–	competition with immobilised ligand	1 µM	remaining binding	100%
Cn1cc(-c2cccc(N3CCc4c(sc5c4CC(C)(C)C5)C3=O)c2CO)cc(Nc2ccncn2)c1=O	CDK9 with cyclin T1	enzyme activity	inhibitor	–	1 µM	inhibition	11%
N#CC1(c2ccccn2)CCN(Cc2cc(C(=O)O)c(=O)n3ccccc23)CC1	CDK9	cell-free assay	–	competition with immobilised ligand	1 µM	remaining binding	99%
Cc1nn(C)cc1-c1nc2c(N3CCN(Cc4ccc(Cl)cc4)CC3)c(Cl)cnc2[nH]1	CDK9	binding	–	competition with immobilised ligand	1 µM	remaining binding	100%
COc1ncccc1-c1cnn2ccc(N3CCN(C(=O)OC(C)C)CC3)nc12	CDK9	binding	–	competition with immobilised ligand	1 µM	remaining binding	93%
